{"source": "PubChem BioAssay AID652075", "about": "(The Scripps Research Institute Molecular Screening Center, 2013)", "target": "Voltage-gated inwardly rectifying potassium channel KCNH2 (Homo sapiens) (UniProt Q12809)", "sequence (Q12809 whole entry, looked up)": "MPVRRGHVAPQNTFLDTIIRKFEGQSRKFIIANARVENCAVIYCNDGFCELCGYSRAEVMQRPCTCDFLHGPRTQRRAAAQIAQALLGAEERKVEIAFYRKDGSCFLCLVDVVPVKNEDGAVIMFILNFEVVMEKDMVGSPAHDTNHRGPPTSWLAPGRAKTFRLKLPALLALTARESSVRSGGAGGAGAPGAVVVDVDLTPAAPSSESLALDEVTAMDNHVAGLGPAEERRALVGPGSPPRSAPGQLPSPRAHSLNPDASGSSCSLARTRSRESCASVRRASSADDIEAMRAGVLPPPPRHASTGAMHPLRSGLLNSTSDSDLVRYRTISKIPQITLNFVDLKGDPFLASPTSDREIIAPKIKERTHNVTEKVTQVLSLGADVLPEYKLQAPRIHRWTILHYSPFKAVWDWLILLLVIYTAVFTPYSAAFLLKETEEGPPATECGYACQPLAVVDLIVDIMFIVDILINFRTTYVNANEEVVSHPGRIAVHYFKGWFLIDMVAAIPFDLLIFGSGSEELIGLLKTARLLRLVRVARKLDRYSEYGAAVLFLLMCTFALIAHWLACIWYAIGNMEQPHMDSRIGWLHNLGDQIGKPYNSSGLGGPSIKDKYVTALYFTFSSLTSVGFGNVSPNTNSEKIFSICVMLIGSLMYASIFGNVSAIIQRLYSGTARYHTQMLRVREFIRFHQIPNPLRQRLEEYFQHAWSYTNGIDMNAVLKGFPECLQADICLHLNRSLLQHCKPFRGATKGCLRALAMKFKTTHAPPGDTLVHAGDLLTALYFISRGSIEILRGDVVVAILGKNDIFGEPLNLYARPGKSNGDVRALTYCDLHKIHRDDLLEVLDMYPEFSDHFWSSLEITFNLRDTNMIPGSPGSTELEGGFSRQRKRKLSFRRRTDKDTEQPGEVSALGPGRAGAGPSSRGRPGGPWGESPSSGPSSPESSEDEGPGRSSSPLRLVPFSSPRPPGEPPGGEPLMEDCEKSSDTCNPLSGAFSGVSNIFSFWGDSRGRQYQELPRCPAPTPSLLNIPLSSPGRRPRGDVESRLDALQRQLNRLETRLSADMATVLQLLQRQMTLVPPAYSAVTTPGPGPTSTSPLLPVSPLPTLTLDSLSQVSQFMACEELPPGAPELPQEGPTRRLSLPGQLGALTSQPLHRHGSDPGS", "assay": "hERG radioligand binding displacement, late-stage follow-up, counter-screen for OPRK1 antagonist project, biochemical, radiometric (AID 652075)", "details": "CEREP, at 10 µM, active compounds read high", "outline": "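Material: hERG radioligand binding | Also added: Radiolabelled ligand, excess unlabelled ligand for nonspecific binding | Doses: Single test compound dose of 10 µM | Technique: Radioligand binding | Evaluation: Percent inhibition of specific binding versus control, negatives denoting stimulation | Control set: Excess unlabelled ligand for nonspecific binding | Replicates: Duplicate measurements per compound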", "note": "Calls of active or inactive are those of the source.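 Rule for the calls: active = hERG binding inhibition of 50% or more, or stimulation of 50% or more, shown as inhibition of -50% or lower; inactive = the rest.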"}
{"smiles": "COC(=O)c1cc(Br)cnc1N1CCC(NC2CCCCC2)C(O)C1", "note": "(stereo unspecified)", "values": [{"measurement": "inhibition", "result": "39.3% (inactive)"}]}
